Sampled rows, rich in hits. Any-hit rate of the full collection: about 4.2%.
Lipid droplet: inhibitors of hepatocyte lipid droplet formation, primary screen, imaging, high-throughput imaging, BODIPY stain | inhibition, % at 6.5 µM | AML12 mouse hepatocytes, oleate lipid droplets | actives 0.4% (n = 240,000);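 active means lipid droplet intensity inhibited by at least 50%, with more than 500 cells counted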
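Test system: AML12 mouse liver cells; schedule: overnight exposure; technique: high-content imaging of BODIPY-stained droplets and DAPI nuclei; read-out: % inhibition of corrected integrated BODIPY droplet signal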
TMEM16A act: TMEM16A chloride channel activators or potentiators, primary screen, cell-based, HTS. HEK293 TMEM16A/YFP-H148Q/I152L, iodide quench fluorescence; active compounds read low. B-score at 10 µM. actives 0.3% (n = 340,000);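 active means fluorescence-ratio B-score plate-corrected deviation score at least 3 library SD below zero, with starting fluorescence score within 5 deviations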;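 further: channel opened by trigger with iodide after compound preincubation; score built on the fluorescence ratio of max minus min over baseline; more negative score means more quench and so TMEM16A activation or potentiation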
Target sequence (Q8BHY3 whole entry, looked up): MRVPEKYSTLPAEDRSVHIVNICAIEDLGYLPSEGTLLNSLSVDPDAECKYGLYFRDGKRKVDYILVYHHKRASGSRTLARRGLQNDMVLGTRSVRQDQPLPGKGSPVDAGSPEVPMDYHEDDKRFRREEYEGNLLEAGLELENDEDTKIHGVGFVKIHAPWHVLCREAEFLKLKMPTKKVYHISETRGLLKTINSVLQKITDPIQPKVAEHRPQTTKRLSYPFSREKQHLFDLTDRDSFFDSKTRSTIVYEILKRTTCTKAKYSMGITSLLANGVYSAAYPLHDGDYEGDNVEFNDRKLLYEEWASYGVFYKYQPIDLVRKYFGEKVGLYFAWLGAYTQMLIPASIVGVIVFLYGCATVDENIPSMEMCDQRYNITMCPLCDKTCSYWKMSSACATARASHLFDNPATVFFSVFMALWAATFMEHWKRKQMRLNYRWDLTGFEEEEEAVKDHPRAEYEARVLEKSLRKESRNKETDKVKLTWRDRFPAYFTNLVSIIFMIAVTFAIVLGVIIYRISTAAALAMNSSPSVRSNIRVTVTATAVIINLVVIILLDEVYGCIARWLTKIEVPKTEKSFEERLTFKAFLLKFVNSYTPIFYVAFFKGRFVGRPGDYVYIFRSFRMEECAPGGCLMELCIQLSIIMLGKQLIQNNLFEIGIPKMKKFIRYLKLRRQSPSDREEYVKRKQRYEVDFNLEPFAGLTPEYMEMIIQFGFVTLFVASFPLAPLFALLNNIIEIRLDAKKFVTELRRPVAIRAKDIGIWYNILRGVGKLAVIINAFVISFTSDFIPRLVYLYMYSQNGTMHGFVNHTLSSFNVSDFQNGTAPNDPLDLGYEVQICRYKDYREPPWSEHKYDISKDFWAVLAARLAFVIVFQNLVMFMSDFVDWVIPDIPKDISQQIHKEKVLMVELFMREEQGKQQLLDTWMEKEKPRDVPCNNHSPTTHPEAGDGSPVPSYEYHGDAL
UPR XBP1 act: activators of adaptive XBP1 UPR arm, primary screen, cell-based, CHO-XBP1 luciferase reporter, luminescence, uHTS | IRE1-XBP1 UPR activation; percent of tunicamycin response, DMSO as zero | activation, % at 20 µM | actives 0.33% (n = 330,000);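 active means versus positive control, 20 µM dose yields 30% or more activation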
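incubation = overnight seeding at 37 °C, 6 h compound treatment at 37 °C | assay system = CHO-XBP1 cells stably carrying IRE1-XBP1-driven luciferase reporter | input = 1000 cells per well | detection = luciferase luminescence | dosing = single point, 20 µM final compound, 1% DMSO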
CHOP UPR activ: activators of apoptotic CHOP UPR arm, primary screen, cell-based, CHO-CHOP luciferase reporter, luminescence, uHTS. actives 0.34% (n = 330,000). UPR activation; percent of tunicamycin response over DMSO baseline. AID 449763, 2010. activation, % at 10 µM;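 active means at 10 µM dose, activation of 40% or more, normalized to positive control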
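Material: CHO-CHOP cells, stable luciferase reporter of PERK-eIF2a-CHOP signalling; quantity: 500 reporter cells seeded per well; buffer or medium: F12 medium containing 10% fetal bovine serum; compound: one dose, 10 µM in 0.5% DMSO; incubation: 6 h compound treatment, 37 °C; measured by: Steady-Glo luciferase luminescence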
CHOP inh: inhibitors of CHOP promoter induction, primary screen, cell-based, unfolded protein response, luciferase reporter; AID 2732, 2010; inhibition, % at 10 µM; actives 3.8% (n = 220,000); CHO-K1 CHOP-promoter luciferase, tunicamycin-induced, 15-18 h;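 active means compounds that reduced the stress-induced luciferase reporter signal by more than about 70% of percent inhibition, limit read from the data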
TMEM16A inh: TMEM16A chloride channel inhibitors, primary screen, cell-based, HTS | HEK293 TMEM16A/YFP iodide influx fluorescence, ionomycin | normalized B-score (activity score, 25-100; higher = stronger inhibition) at 10 µM | actives 1.2% (n = 310,000);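 active means ratio plate-corrected score three or more library SD toward inhibition, starting fluorescence score within five deviations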;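 further: score derived from kinetic fluorescence span divided by baseline fluorescence per well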
Lipid drop inh: hepatocyte lipid droplet accumulation inhibitors, confirmation, imaging, AML12 mouse hepatocytes, single concentration, high-content; BODIPY lipid droplet imaging; droplets induced with 100 µM oleic acid; shares compounds with Lipid droplet; inhibition, % at 5.2 µM; AID 463183, 2010; actives 65% (n = 870);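 active means inhibition of lipid droplet metric at least 50%, with more than 300 cells in each of four replicates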
AML12 cytotox: AML12 hepatocyte cytotoxicity, counter-screen for hepatic lipid droplet formation project, imaging, DAPI nuclear morphology imaging; z-score at 5 µM; AML12 mouse hepatocytes; active compounds read high; cells fed 100 µM oleate overnight; actives 3% (n = 870); shares compounds with Lipid droplet; AID 463200, 2010; in the data active means z-score above about 6.3;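 further: compound exposure lasted overnight at 37 °C before fixation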
AML12 tox conf: AML12 hepatocyte cytotoxicity, confirmation, cytotoxicity control for hepatic lipid droplet formation project, cell-based, single concentration; shares compounds with Lipid droplet; AML12 mouse hepatocyte viability, ATP luminescence; cells loaded with 100 µM oleic acid; cytotoxicity, % at 50 µM; 530 tested, under 10 active;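 active means cytotoxicity above 50% in each of four replicates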;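 further: compound exposure lasted overnight at 37 °C before the ATP read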
CHOP confirm: retest of CHOP induction inhibitors, confirmation, cell-based | shares compounds with CHOP inh | AID 504437, 2011 | CHO-CHOP promoter luciferase reporter, tunicamycin-induced, luminescence | actives 45% (n = 2,100) | inhibition, % at 10 µM;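 active means mean of three repeat readings of reporter signal inhibition above a set limit, cut at about 70% in these data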
TMEM16A reconf: TMEM16A chloride channel inhibitors, confirmation, cell-based, re-confirmation; shares compounds with TMEM16A inh; HEK293 TMEM16A/YFP-H148Q, iodide quench fluorescence; ionomycin added to raise cell calcium; inhibition, % at 10 µM; actives 39% (n = 2,300); AID 652189, 2013;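 active means mean duplicate percent inhibition, scaled so buffer wells are 0 and the reference blocker 100, over three buffer SD above buffer mean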
HEK293 Ca mobil: calcium mobilization in TMEM16A/YFP HEK293 cells, confirmation, counter-screen for TMEM16A inhibitor project; shares compounds with TMEM16A inh; Fluo4 calcium mobilization; calcium response (% of ionomycin), % at 10 µM; actives 2% (n = 2,300);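 active means duplicate-averaged calcium signal over 20% of the ionomycin maximum, relative to buffer baseline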;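 further: each well's signal is peak minus trough fluorescence divided by its pre-addition baseline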
Parental YFP cnt: iodide YFP quench changes in parental YFP-HEK293, counter-screen for TMEM16A inhibitor project, cell-based; shares compounds with TMEM16A inh; YFP ratio F(max-min)/F0 at 10 µM; AID 652233, 2013; 2,300 tested, under 10 active; ionomycin;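 active means yellow fluorescent protein signal ratio exceeding the buffer control mean by over 5 SD of those controls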;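 further: ratio is mean of duplicate wells from kinetic YFP trace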
ClC-1 inh: ClC-1 chloride channel inhibition, selectivity assay for TMEM16A inhibitor project, cell-based, voltage-dependent ClC-1; CHO ClC-1-YFP, iodide influx fluorescence quench; iodide control reads 0, buffer control 100; AID 652236, 2013; ratio percent, % at 10 µM; shares compounds with TMEM16A inh; 2,300 tested, under 10 active;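 active means duplicate-mean ratio percent above the mean of iodide-only control wells, which defines zero, plus 5 of their SD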;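 further: higher percent means stronger block of ClC-1 iodide influx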
Large screens that a line does not name were inactive (follow-up assays come after a bar, where shown).

COC(=O)c1c(NC(=O)c2c(C)noc2C)sc2c1CCCCCC2	none (no result: TMEM16A act, UPR XBP1 act, CHOP UPR activ, TMEM16A inh)
COc1ccc(C(=O)NNC2=Nc3cccc4cccc2c34)cc1	none
COc1ccc(OC)c(/C=C2/Sc3ccccc3C2=O)c1	none | TMEM16A reconf inactive | HEK293 Ca mobil inactive | Parental YFP cnt inactive | ClC-1 inh inactive
CCOC(=O)CNC(=O)CSc1nc2sc(C)c(C)c2c(=O)n1C	none (no result: Lipid droplet) | TMEM16A reconf inactive | HEK293 Ca mobil inactive | Parental YFP cnt inactive | ClC-1 inh inactive
CCOC(=O)c1sc(NC(=S)NC(=O)CC(C)C)cc1C	CHOP inh 107 (no result: Lipid droplet) | CHOP confirm inactive
CC(C)NC(=O)CSc1c2c(nc3ccccc13)CCCC2	none
CCOC(=O)c1ccc(OCC2NCCc3cc(OC)c(OC)cc32)cc1 (stereo not given)	none (no result: CHOP inh)
COc1ccc(OCC2c3cc(OC)c(OC)cc3CCN2C(=O)C(C)C)cc1 (stereo not given)	none (no result: UPR XBP1 act, CHOP UPR activ, TMEM16A inh)
N=c1c2c(ncn1Cc1ccco1)Oc1cc(O)ccc1C2c1ccccc1 (stereo not given)	none
Cc1cc(C2(c3ccc(O)c(C)c3)C(=O)Nc3ccccc32)ccc1O	CHOP inh 105, TMEM16A inh 100 (no result: Lipid droplet) | CHOP confirm 119 | TMEM16A reconf inactive | HEK293 Ca mobil inactive | Parental YFP cnt inactive | ClC-1 inh inactive
COc1ccc(S(=O)(=O)N2CCC(C(=O)NCc3cccnc3)CC2)cc1Cl	none (no result: CHOP inh)
CCOC(=O)c1ccc(Oc2coc3cc(O)ccc3c2=O)cc1	none (no result: CHOP inh)
Nc1c(C(=O)Nc2nc3ccccc3s2)sc2nc(-c3cccs3)ccc12	CHOP inh 102 (no result: Lipid droplet) | CHOP confirm 82 | TMEM16A reconf inactive | HEK293 Ca mobil inactive | Parental YFP cnt inactive | ClC-1 inh inactive
Cc1ccc(C(=O)N2CCN(C(=O)c3ccc(C)cc3)C2)cc1	none
Cc1ccc(-n2nc3c(=O)n(C(C)C(=O)NCCC4=CCCCC4)nc(C)c3c2C)cc1 (stereo not given)	Lipid droplet 58, TMEM16A inh 25 (no result: CHOP inh) | Lipid drop inh 83 | AML12 cytotox inactive | AML12 tox conf inactive | TMEM16A reconf inactive | HEK293 Ca mobil inactive | Parental YFP cnt inactive | ClC-1 inh inactive
Cc1cc(C)n(-c2nc(N(c3ccccc3)c3ccccc3)nc(-n3nc(C)cc3C)n2)n1	Lipid droplet 57, CHOP inh 109, TMEM16A inh 100 | Lipid drop inh 69 | AML12 cytotox inactive | AML12 tox conf 93 | CHOP confirm 140 | TMEM16A reconf 26% | HEK293 Ca mobil inactive | Parental YFP cnt inactive | ClC-1 inh inactive
CCOC(=O)N1CCN(C(=O)CSCC(=O)Nc2nc(-c3ccc(-c4ccccc4)cc3)cs2)CC1	Lipid droplet 82, CHOP inh 85, TMEM16A inh 100 | Lipid drop inh 76 | AML12 cytotox inactive | AML12 tox conf inactive | TMEM16A reconf 24% | HEK293 Ca mobil inactive | Parental YFP cnt inactive | ClC-1 inh inactive
COc1ccc(C(=O)Nc2sc3c(c2C(=O)NCc2ccco2)CCCC3)cc1OC	Lipid droplet 69, TMEM16A inh 25 | Lipid drop inh 105 | AML12 cytotox inactive | AML12 tox conf inactive | TMEM16A reconf inactive | HEK293 Ca mobil inactive | Parental YFP cnt inactive | ClC-1 inh inactive
CC(C)=CCc1c(O)c(CC=C(C)C)c2c(c1O)C(=O)CC(c1ccc(O)cc1)O2 (stereo not given)	CHOP inh 101 | CHOP confirm 73
CN(C)c1ccc(/C=C/c2ccc3c4ccccc4ccc3[n+]2-c2ccccc2)cc1	CHOP inh 108 (no result: UPR XBP1 act, CHOP UPR activ, TMEM16A inh) | CHOP confirm 123
CCOC(=O)c1cnc(-n2nc(C)cc2C)nc1NCCc1ccccc1	CHOP inh 101 (no result: Lipid droplet) | CHOP confirm inactive
[O-][n+]1ccccc1/C=C/c1ccccc1	none (no result: Lipid droplet, CHOP inh)
COc1ccc(-c2c(C#N)c(SCC(=O)c3cc4ccccc4oc3=O)nc(C)c2C(=O)Nc2ccccc2)cc1	none
Cc1cc(/C=c2/sc3nc4ccccc4n3c2=O)c(C)n1-c1ccccn1	CHOP inh 107 (no result: Lipid droplet) | CHOP confirm 118
O=S1(=O)C=C(Sc2nnc(-c3ccccc3)o2)c2ccccc21	none (no result: Lipid droplet, CHOP inh) | CHOP confirm 125
CCCCCCNC(=O)CC(c1ccccc1)c1cc(Br)ccc1O (stereo not given)	CHOP inh 101, TMEM16A inh 100 | CHOP confirm 112 | TMEM16A reconf 47% | HEK293 Ca mobil inactive | Parental YFP cnt inactive | ClC-1 inh inactive
Oc1ccccc1-c1cc(-c2ccco2)[nH]n1	none
COC(=O)c1sc(-c2ccc(C(C)(C)C)cc2)cc1NC(=O)c1ccccc1C(=O)O	CHOP inh 106, TMEM16A inh 100 | CHOP confirm 116
CCc1nnc(NC(=O)c2ccc(Cl)c(S(=O)(=O)N3CCc4ccccc4C3)c2)s1	none
Cc1ccc(NC(=O)CSc2nnc(C)c(=O)n2N)c(C)c1	none

Screening results: PubChem, several laboratories
